What was measured:
Mouse [1] = test: concentration in plasma after dosing; details: 2 h; dosed: 2-Hydroxy-4-methoxybenzophenone; 250 mg/kg; oral; Female; B6C3F1
Rat [2] = test: concentration in plasma after dosing; details: dosed: 2-Hydroxy-4-methoxybenzophenone, 250 mg/kg, oral, Female, F344
Rat [3] = test: concentration in plasma after dosing; details: 0.25 h; dosed: 2-Hydroxy-4-methoxybenzophenone; 500 mg/kg; oral; Female; F344
Rat [4] = test: concentration in plasma after dosing; details: dosed: 2-Hydroxy-4-methoxybenzophenone, 8 mg/kg, iv, Male, F344
Rat [5] = test: concentration in plasma after dosing; details: dosed: 2-Hydroxy-4-methoxybenzophenone, 500 mg/kg, oral, Male, F344
Rat [6] = test: concentration in plasma after dosing; details: 2.5 min; dosed: 2-Hydroxy-4-methoxybenzophenone; 500 mg/kg; oral; Female; F344
Rat [7] = test: concentration in plasma after dosing; details: dosed: 2-Hydroxy-4-methoxybenzophenone, 8 mg/kg, iv, Female, F344
Rat [8] = test: concentration in plasma after dosing; details: dosed: 2-Hydroxy-4-methoxybenzophenone, 100 mg/kg, oral, Female, F344
Mouse [9] = test: concentration in plasma after dosing; details: 0.25 h; dosed: 2-Hydroxy-4-methoxybenzophenone; 250 mg/kg; oral; Female; B6C3F1
Rat [10] = test: concentration in plasma after dosing; details: dosed: 2-Hydroxy-4-methoxybenzophenone, 500 mg/kg, oral, Female, F344
Rat [11] = test: concentration in plasma after dosing; details: 0.5 h; dosed: Nitrite; 80 mg/kg; oral; Female; F344
Rat [12] = test: concentration in plasma after dosing; details: 10 min; dosed: Nitrite; 40 mg/kg; oral; Male; F344
Rat [13] = test: concentration in kidney after dosing; details: 12 h; dosed: Fluorotelomer alcohol 8+2; 24 mg/kg; oral; Male; Harlan Sprague Dawley
Rat [14] = test: concentration in kidney after dosing; details: 6 h; dosed: Fluorotelomer alcohol 8+2; 80 mg/kg; oral; Female; Harlan Sprague Dawley
Rat [15] = test: concentration in kidney after dosing; details: 12 h; dosed: Perfluorooctanoic acid; 12 mg/kg; oral; Male; Harlan Sprague Dawley
Rat [16] = test: concentration in plasma after dosing; details: dosed: 678-39-7, 40 mg/kg, iv, Female, Harlan Sprague-Dawley
Rat [17] = test: concentration in plasma after dosing; details: 5 min; dosed: 678-39-7; 12 mg/kg; iv; Male; F344
Rat [18] = test: concentration in brain after dosing; details: 12 h; dosed: Perfluorooctanoic acid; 12 mg/kg; oral; Male; Harlan Sprague Dawley
Rat [19] = test: concentration in kidney after dosing; details: 192 h; dosed: Perfluorooctanoic acid; 12 mg/kg; oral; Male; Harlan Sprague Dawley
Rat [20] = test: concentration in liver after dosing; details: 1 h; dosed: Fluorotelomer alcohol 8+2; 80 mg/kg; oral; Female; Harlan Sprague Dawley
Rat [21] = test: concentration in liver after dosing; details: 1 h; dosed: Fluorotelomer alcohol 8+2; 80 mg/kg; oral; Female; Harlan Sprague Dawley; remark: listed apart in the source
Rat [22] = test: concentration in plasma after dosing; details: dosed: 678-39-7, 40 mg/kg, iv, Male, F344
Rat [23] = test: concentration in kidney after dosing; details: 6 h; dosed: Fluorotelomer alcohol 8+2; 80 mg/kg; oral; Female; Harlan Sprague Dawley; remark: listed apart in the source
Rat [24] = test: concentration in liver after dosing; details: 12 h; dosed: Perfluorooctanoic acid; 80 mg/kg; oral; Female; Harlan Sprague Dawley
Rat [25] = test: concentration in brain after dosing; details: 0.5 h; dosed: Potassium Perfluorobutane Sulfonate; 20 mg/kg; oral; Female; Harlan Sprague Dawley
Rat [26] = test: concentration in liver after dosing; details: 3 h; dosed: Potassium Perfluorobutane Sulfonate; 20 mg/kg; oral; Female; Harlan Sprague Dawley
Rat [27] = test: concentration in plasma after dosing; details: 1.5 h; dosed: Potassium Perfluorobutane Sulfonate; 4 mg/kg; iv; Male; F344
Rat [28] = test: concentration in kidney after dosing; details: 6 h; dosed: Potassium Perfluorobutane Sulfonate; 20 mg/kg; oral; Male; Harlan Sprague Dawley
Rat [29] = test: concentration in plasma after dosing; details: 1.5 h; dosed: Potassium Perfluorobutane Sulfonate; 4 mg/kg; iv; Male; F344; remark: listed apart in the source
Rat [30] = test: concentration in plasma after dosing; details: dosed: Potassium Perfluorobutane Sulfonate, 4 mg/kg, iv, Male, F344
Rat [31] = test: concentration in plasma after dosing; details: dosed: Potassium Perfluorobutane Sulfonate, 4 mg/kg, oral, Male, Harlan Sprague Dawley
Rat [32] = test: concentration in plasma after dosing; details: dosed: Potassium Perfluorobutane Sulfonate, 4 mg/kg, oral, Male, Harlan Sprague Dawley; remark: listed apart in the source
Rat [33] = test: concentration in plasma after dosing; details: dosed: Potassium Perfluorobutane Sulfonate, 4 mg/kg, iv, Male, F344; remark: listed apart in the source
monkey = test: concentration in blood after dosing; negative times count back from the end of exposure; details: dosed: methanol, 1200 ppm, inhalation, duration: 6 hr, male, Macaca mulatta
Summary of the method: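 Points were largely digitised from plot screenshots with WebPlotDigitizer or otherwise copied from tables, and they remain in the units each source reported. They come from published in vivo toxicokinetic studies and two structured collections. Sampling and analytical methods follow each source and were often not reported.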

COc1ccc(C(=O)c2ccccc2)c(O)c1 [2-Hydroxy-4-methoxybenzophenone]
Details	concentration in plasma [µg/mL]
Mouse [1]	0.0556
Mouse [9]	0.0883
Rat [3]	1.73
Rat [6]	0.0128

Details	concentration in plasma [µg/mL]
Rat [2], 0.25 h	0.453
Rat [2], 4 h	0.019
Rat [4], 0.25 h	2.37
Rat [4], 2 h	0.113
Rat [5], 2.5 min	0.0064
Rat [5], 4 h	0.578
Rat [7], 0.25 h	0.12
Rat [7], 4 h	0.0756
Rat [8], 3 h	0.0136
Rat [8], 10 min	0.0278
Rat [10], 2.5 min	0.0473
Rat [10], 4 h	0.24

O=N[O-] [Nitrite]
Details	concentration in plasma [µg/mL]
Rat [11]	69.3
Rat [12]	2.6

O=C(O)C(F)(F)C(F)(F)C(F)(F)C(F)(F)C(F)(F)C(F)(F)C(F)(F)F [Perfluorooctanoic acid]
Details	concentration in brain [ng/g]	concentration in kidney [ng/g]	concentration in liver [ng/g]	concentration in plasma [µg/mL]
Rat [13]	–	365	–	–
Rat [14]	–	1730	–	–
Rat [15]	–	26900	–	–
Rat [17]	–	–	–	0.0352
Rat [18]	1230	–	–	–
Rat [19]	–	14100	–	–
Rat [20]	–	–	601	–
Rat [21]	–	–	727	–
Rat [23]	–	2040	–	–
Rat [24]	–	–	64300	–

concentration in plasma [µg/mL]
Details	0.5 h	0.75 h	3 h	5 min	12 h
Rat [16]	–	1.47	–	–	0.372
Rat [22]	234	–	2.8	0.172	25.6

O=S(=O)([O-])C(F)(F)C(F)(F)C(F)(F)C(F)(F)F.[K+] [Potassium Perfluorobutane Sulfonate]
Details	concentration in brain [ng/g]	concentration in kidney [ng/g]	concentration in liver [ng/g]	concentration in plasma [µg/mL]
Rat [25]	518	–	–	–
Rat [26]	–	–	5050	–
Rat [27]	–	–	–	17.3
Rat [28]	–	11000	–	–
Rat [29]	–	–	–	11.4

Details	concentration in plasma [µg/mL]
Rat [30], 0.5 h	22.2
Rat [30], 12 h	0.938
Rat [31], 3 h	15.1
Rat [31], 5 min	0.32
Rat [32], 0.75 h	13.4
Rat [32], 12 h	4.96
Rat [33], 0.75 h	21.1
Rat [33], 24 h	0.171

CO [methanol]
monkey
Details	concentration in blood [µg/mL]
0.9399 h	16.1
1.959 h	9.03
2.967 h	4.92
4.499 h	3.11
6.031 h	0.903

monkey, during exposure
Details	concentration in blood [µg/mL]
-98 s	26.9
-5.593 h	4.82
-5.081 h	8.33
-3.07 h	21

From EPA's CvTdb concentration-time database
